Laboratory results as given in ChEMBL document CHEMBL4354812, “N-Benzyl/Aryl Substituted Tryptanthrin as Dual Inhibitors of Indoleamine 2,3-Dioxygenase and Tryptophan 2,3-Dioxygenase” (J Med Chem, 2019).
Calls of active or inactive are those of the source. The calls are words filed in the database; no cut-off is given here.

What was measured:
Mus musculus [1] = assay: In vivo inhibition of IDO1/2/TDO in C57BL/6 mouse assessed as decrease in LPS-stimulated kynurenine pathway by measuring effect on kynurenine level at 60 mg/kg, ig pretreated for 24 hrs with Escherichia coli LPS followed by compound treatment measured at 1 to 30 hrs post-treatment by HPLC analysis; format: functional, organism-based
Procedure, shortened: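 C57BL/6 mice were given ip saline or E. coli LPS 5 mg/kg. 24 h later they received ig 60 mg/kg compound or 0.5% CMC-Na. Blood was taken at 1, 6, 12, 24 and 30 h after dosing. Serum Trp and Kyn were measured by HPLC and the Kyn/Trp ratio calculated. n = 3–5 mice/group.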

Rattus norvegicus [2] = assay: In vivo inhibition of IDO1/2/TDO in Sprague-Dawley rat assessed as decrease in kynurenine level in lung at 30 mg/kg, ig administered as single dose by LC-MS analysis; format: functional, organism-based
Procedure, shortened: (§1)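 Naive SD rats received a single ig dose of 30 mg/kg in 0.5% CMC-Na, with vehicle as control. Lungs were dissected and Trp and Kyn quantified by LC–MS, with the Kyn/Trp ratio calculated. n = 3–4 rats/group.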

Homo sapiens [3] = organism: Homo sapiens; assay: Inhibition of IDO1/TDO in IFNgamma-treated human HeLa cells assessed as T cell proliferation at 40 nM measured after 2 days in presence of IL-2, anti-CD3 and IFN-gamma by CFSE dye based flow cytometry analysis (reference value: 11.7 %); design: scale not given: the % may be the effect or the level left
Procedure, shortened: (§2)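 CFSE-labelled human PBMC lymphocytes (1 × 10⁶/well) were cocultured with HeLa cells (2 × 10⁵/well), a 5:1 ratio, in 150 U/mL IL-2, 100 ng/mL anti-CD3 and 60 ng/mL IFN-γ. Compound was tested at 40 nM, 200 nM, 500 nM or 1 μM. Proliferation was read by flow cytometry after 2 days, three independent experiments.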

[4] = target: T1, Indoleamine 2,3-dioxygenase 2 (Homo sapiens) (UniProt Q6ZQW0); assay: Binding affinity to human IDO2 assessed as change in spectral signal at 200 uM by CPMG NMR spectrometry analysis
T1 sequence (whole entry): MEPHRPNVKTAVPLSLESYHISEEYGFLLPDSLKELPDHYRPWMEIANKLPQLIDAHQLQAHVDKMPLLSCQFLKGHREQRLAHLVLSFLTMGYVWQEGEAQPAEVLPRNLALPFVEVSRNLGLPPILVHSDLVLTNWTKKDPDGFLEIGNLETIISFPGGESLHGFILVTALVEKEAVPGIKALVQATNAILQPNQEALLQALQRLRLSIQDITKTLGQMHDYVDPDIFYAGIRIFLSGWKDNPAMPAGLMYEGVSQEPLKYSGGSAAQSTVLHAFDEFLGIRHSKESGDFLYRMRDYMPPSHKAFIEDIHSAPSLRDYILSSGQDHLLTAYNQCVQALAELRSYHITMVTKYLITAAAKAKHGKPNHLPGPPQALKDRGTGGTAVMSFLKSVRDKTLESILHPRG

Homo sapiens [5] = organism: Homo sapiens; assay: Inhibition of IDO1/TDO in IFNgamma-treated human HeLa cells assessed as T cell proliferation at 200 nM measured after 2 days in presence of IL-2, anti-CD3 and IFN-gamma by CFSE dye based flow cytometry analysis (reference value: 11.7 %); design: scale not given: the % may be the effect or the level left; procedure, shortened: as §2
H22 = assay: Antitumor activity against mouse H22 cells implanted in Kunming mouse assessed as reduction in tumor weight at 45 mg/kg, po qd administered for 2 weeks and measured post-treatment relative to control; format: functional; design: scale not given: the % may be the effect or the level left
Procedure, shortened: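 Tumor cells (LLC, or H22 ascites cells after two intraperitoneal passages in Kunming mice) injected sc into the right forelimb at 2 × 10⁶ per mouse, in female 6–8-week C57BL/6 or Kunming mice. Oral dosing once daily began at 5 mm tumor diameter and continued 2 weeks. Vehicle was 0.5% CMC-Na. Volume was read by caliper every 2 days as long × short²/2. Tumors were weighed at sacrifice. n = 9–10/group.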

Rattus norvegicus [6] = assay: In vivo inhibition of IDO1/2/TDO in Sprague-Dawley rat assessed as decrease in kynurenine/tryptophan ratio in lung at 30 mg/kg, ig administered as single dose by LC-MS analysis; format: functional, organism-based; procedure, shortened: as §1
Homo sapiens [7] = organism: Homo sapiens; assay: Inhibition of IDO1/TDO in IFNgamma-treated human HeLa cells assessed as T cell proliferation at 500 nM measured after 2 days in presence of IL-2, anti-CD3 and IFN-gamma by CFSE dye based flow cytometry analysis (reference value: 11.7 %); design: scale not given: the % may be the effect or the level left; procedure, shortened: as §2
Mus musculus [8] = assay: In vivo blockade of kynurenine pathway in C57BL/6 mouse implanted with mouse LLC cells assessed as decrease in kynurenine/tryptophan ratio in tumor at 45 mg/kg, po qd for 2 weeks by LC-MS analysis; format: functional, organism-based
Procedure, shortened: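 LLC tumor-bearing C57BL/6 mice received oral dosing once daily in 0.5% CMC-Na for 2 weeks. Tumors were dissected and Trp and Kyn measured by LC–MS on a C18 column with acetonitrile/0.1% formic acid gradient (5–80%), positive ion mode, m/z 205 (Trp) and 209 (Kyn), metronidazole internal standard. Kyn/Trp ratio calculated. n = 4–6/group.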

Homo sapiens [9] = organism: Homo sapiens; assay: Inhibition of IDO1/TDO in IFNgamma-treated human HeLa cells assessed as T cell proliferation at 1 uM measured after 2 days in presence of IL-2, anti-CD3 and IFN-gamma by CFSE dye based flow cytometry analysis (reference value: 11.7 %); design: scale not given: the % may be the effect or the level left; procedure, shortened: as §2

CN1CCN(Cc2ccc3nc4n(c(=O)c3c2)-c2ccc(F)cc2C4=O)CC1
inhibition (Mus musculus [1]): inactive
inhibition (Rattus norvegicus [2]): Active
Activity (Homo sapiens [3]): 37.2%
Activity [4]: Active
Activity (Homo sapiens [5]): 39.8%
Activity (H22): 55.4%
inhibition (Rattus norvegicus [6]): Active
Activity (Homo sapiens [7]): 51.4%
Activity (Mus musculus [8]): Active
Activity (Homo sapiens [9]): 52.8%
